# Values joined by “and” are separate entries in the source; they are usually repeats but may differ in a detail not shown here. Equal values may be shown once. Active and inactive are the calls of the source. No cut-off for these calls is given here.
# Legend:
# [1] = organism: Rattus norvegicus; experiment: Weight change of rat was determined; + = significant increase in weight change from control; type: functional, organism-based
# Outline: (§1)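 In adjuvant arthritic rats dosed orally from day 18 through day 50 post adjuvant injection, weight change was compared with vehicle control by Dunnett's t test.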
# [2] = system: Rattus norvegicus; experiment: Evaluated for the carrageenan-induced pleural volume in rats at a dose of 3.16 mg/kg after peroral administration.; type: functional; conditions: route oral
# Outline: (§2)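 Carrageenan-induced pleurisy in rats, Evans blue pleural effusion assay. Twenty oral doses, one per day, were given before carrageenan challenge. Pleural volume is mL ± SD, n = 6 per group, with % change from control and Dunnett's t test (p < 0.05).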
# [3] = organism: Rattus norvegicus; experiment: 32-day X-ray(0= normal to 10= maximum joint destruction) was determined.; type: functional
# Outline: (§3)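 Adjuvant-induced arthritic rats were dosed orally once daily from day 18 through day 50 after adjuvant injection, on a therapeutic regimen. The uninjected joint was X-rayed and scored blind at 32 days on an arbitrary scale from 0 (normal) to 10 (maximum joint destruction). Values are mean ± SD, compared with vehicle control by Dunnett's t test (p < 0.05).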
# [4] = system: Rattus norvegicus; experiment: Evaluated for the adjuvant-induced arthritis edema of uninjected paw on 11-day after 10 mg/kg dose of peroral administration of the compound; conditions: route oral
# [5] = organism: Rattus norvegicus; experiment: Weight change of rat was determined; Not significant; type: functional, organism-based; outline: as §1
# [6] = system: Rattus norvegicus; experiment: Evaluated for the adjuvant-induced arthritis edema of uninjected paw on 32-day after 10 mg/kg dose of peroral administration of the compound; conditions: route oral
# [7] = system: Mus musculus; experiment: Evaluated for the delayed type hypersensitivity (DTH) response to methylated BSA (mBSA) in sensitive mice after peroral administration of 50 mg/kg; type: functional; conditions: route oral
# Outline: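 Mice were sensitized to mBSA on day 0, dosed orally on days 4, 5, 6 and 7, and challenged with mBSA in the left hind paw on day 7. Paw weight was measured 24 h after challenge, with 10 mice per group. Negative controls received Freund's complete adjuvant without mBSA.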
# [8] = system: Rattus norvegicus; experiment: Evaluated for the adjuvant-induced arthritis edema of uninjected paw on 32-day after 31.6 mg/kg dose of peroral administration of the compound; conditions: route oral
# [9] = system: Rattus norvegicus; experiment: Evaluated for the adjuvant-induced arthritis edema of uninjected paw on 11-day after 31.6 mg/kg dose of peroral administration of the compound; conditions: route oral
# [10] = system: Rattus norvegicus; experiment: Evaluated for the adjuvant-induced arthritis edema of uninjected paw on 32-day after 100 mg/kg dose of peroral administration of the compound; conditions: route oral
# [11] = system: Rattus norvegicus; experiment: Evaluated for the adjuvant-induced arthritis edema of uninjected paw on 11-day after 100 mg/kg dose of peroral administration of the compound; conditions: route oral
# [12] = organism: Rattus norvegicus; experiment: X-rays scored on an arbitrary (0=normal to 10=max. joint destruction) scale in a blinded manner was determined; 32-day X-ray; type: functional; outline: as §3
# [13] = system: Rattus norvegicus; experiment: Evaluated for the adjuvant-induced arthritis edema of uninjected paw on 32-day after 1 mg/kg dose of peroral administration of the compound; conditions: route oral
# [14] = system: Rattus norvegicus; experiment: Evaluated for the adjuvant-induced arthritis edema of uninjected paw on 11-day after 3.16 mg/kg dose of peroral administration of the compound; conditions: route oral
# [15] = system: Rattus norvegicus; experiment: Evaluated for the adjuvant-induced arthritis edema of uninjected paw on 11-day after 1 mg/kg dose of peroral administration of the compound; conditions: route oral
# [16] = system: Rattus norvegicus; experiment: Evaluated for the carrageenan-induced pleural volume in rats at a dose of 4 mg/kg after peroral administration.; type: functional; conditions: route oral; outline: as §2
# [17] = system: Mus musculus; experiment: Evaluated for the Delayed type hypersensitivity (DTH) response to methylated BSA (mBSA) in sensitive mice at a dose of 31.6.00 mg/kg after peroral administration; type: functional
# Outline: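 Delayed-type hypersensitivity in mice: sensitized to mBSA on day 0, dosed orally on days 4, 5, 6 and 7, then challenged with mBSA in the left hind paw on day 7. Paw weight was measured 24 h after challenge. n = 10 per group. Result is % change from sensitized positive control, by Dunnett's t test. Negative control received Freund's complete adjuvant without mBSA.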
# [18] = system: Rattus norvegicus; experiment: Evaluated for the carrageenan-induced pleural volume in rats at a dose of 100 mg/kg after peroral administration.; type: functional; conditions: route oral; outline: as §2
# [19] = system: Rattus norvegicus; experiment: Evaluated for the adjuvant-induced arthritis edema of uninjected paw on 32-day after 3.16 mg/kg dose of peroral administration of the compound; conditions: route oral
# [20] = system: Rattus norvegicus; experiment: Evaluated for the […] on 32-day after 10 mg/kg dose of peroral administration of the compound; type: functional; conditions: route oral
# Outline: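 Adjuvant-induced arthritic rat model with oral dosing from day 18 through day 50 post adjuvant. Edema was the volume change of the uninjected hind paw. The 11-day Δ is day 29 volume minus day 18 volume; the 32-day Δ is day 50 minus day 18. Values are mL ± SD against a vehicle control, by Dunnett's t test (p < 0.05).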
compound,measurement,setting,value
COc1ccc2c(c1)c(CC(=O)O)c(C)n2C(=O)c1ccc(Cl)cc1 [INDOMETHACIN],Weight change,[1],Active
same,Pleural volume,[2],3.5 mL
same,Score,[3],3.54 and <4.07 and <3.8 and <4.04
CNS(=O)(=O)OC[C@@H](COc1ccccc1OC)OS(=O)(=O)NC,Edema,[4],<-0.33 mL
same,Weight change,[5],inactive
same,Edema,[6],<-0.46 mL
same,Score,[3],<4.96 and 6.64
O=P1(N(CCCl)CCCl)NCCCO1 (stereo unspecified) [CYCLOPHOSPHAMIDE ANHYDROUS],Paw weight,[7],153 mg
CNS(=O)(=O)OC[C@H](COc1ccccc1OC)OS(=O)(=O)NC,Edema,[8],-0.03 mL
same,Edema,[9],0.16 mL
same,Score,[3],7.86
COc1ccccc1OCC(O)CO (stereo unspecified) [GUAIFENESIN],Weight change,[5],inactive
same,Edema,[10],-0.4 mL
same,Edema,[11],0.07 mL
same,Score,[12],8.83
CNS(=O)(=O)OCC(COc1ccccc1OC)OS(=O)(=O)NC (stereo unspecified),Edema,[4],<-0.39 mL
same,Edema,[13],<-0.23 mL
same,Edema,[14],<-0.14 mL
same,Weight change,[5],inactive
same,Edema,[15],0.1 mL
same,Pleural volume,[16],5.2 mL
same,Score,[3],<5.82 and <5.77 and <6.9 and 7.8
same,Paw weight,[17],179 mg
same,Pleural volume,[18],4.92 mL
same,Edema,[19],<-0.38 mL
same,Edema,[20],-0.41 mL and <-0.42 mL and <-0.61 mL

# Source: ChEMBL document CHEMBL1124858, “Methylsulfamic acid esters. A new chemical class of oral antiarthritic agents” (1990)
